# According to ChEMBL document CHEMBL1125170, “A novel series of selective leukotriene antagonists: exploration and optimization of the acidic region in 1,6-disubstituted indoles and indazoles” (1990):
# Values joined by “and” are separate entries in the source; they are usually repeats but may differ in a detail not shown here. Identical values can stand only once.
# Tests used:
# Cavia porcellus [1] = organism: Cavia porcellus; experiment: Dissociation constant KB = [antagonist]/(dose ratio -1). KB determined in guinea pig tracheal spirals with LTE4 as agonist.; assay type: functional, Trachea
# Method in brief: (§1)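 Isolated guinea pig tracheal strips in Krebs' buffer with indomethacin (5 μM), 37 °C, 95% O2/5% CO2, resting tension 2 g. Carbachol (30 μM) sets the maximum. Antagonist incubated 30 min, then cumulative LTE4 concentration–response curves in log increments, one curve per tissue. EC50 by linear regression, paired vehicle controls. KB = [antagonist]/(DR − 1) (Furchgott).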
# Cavia porcellus [2] = organism: Cavia porcellus; experiment: In vitro antagonism of 8 nM of peptidoleukotriene (LTE4) induced contraction of guinea pig tracheal spirals at 10 X E-7M concentration; assay type: functional, Trachea
# Method in brief: (§2)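 Guinea pig tracheal spirals held at 37 °C in modified Krebs' (mM: NaCl 119, KCl 4.6, CaCl2 1.8, MgCl2 0.5, NaHCO3 24.9, NaH2PO4 1.0, glucose 11.1) plus indomethacin 5 μM, resting tension 2 g, isometric recording. After reproducible 8 nM LTE4 responses, compound added for 10 min, then rechallenged. % inhibition is adjusted for the paired vehicle tissue. At least four spirals, paired t test.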
# Cavia porcellus [3] = organism: Cavia porcellus; experiment: In vitro antagonism of 8 nM of peptidoleukotriene (LTE4) induced contraction of guinea pig tracheal spirals at 100 X E-7M concentration; assay type: functional, Trachea; method in brief: as §2
# Cavia porcellus [4] = organism: Cavia porcellus; experiment: In vitro antagonism of 8 nM of peptidoleukotriene (LTE4) induced contraction of guinea pig tracheal spirals at 0.1 X E-7M concentration; assay type: functional, Trachea; method in brief: as §2
# Cavia porcellus [5] = organism: Cavia porcellus; experiment: In vitro antagonism of 8 nM of peptidoleukotriene (LTE4) induced contraction of guinea pig tracheal spirals at 3.3 X E-7M concentration; assay type: functional, Trachea; method in brief: as §2
# [6] = molecular target: T1, Cysteinyl leukotriene receptor 1 (Cavia porcellus) (UniProt Q2NNR5); experiment: Dissociation constant KB = [antagonist]/(dose ratio -1).KB determined in guinea pig tracheal spirals with LTE4 as agonist; assay type: functional, tissue-based; details: Trachea; method in brief: as §1
# T1 sequence (whole entry): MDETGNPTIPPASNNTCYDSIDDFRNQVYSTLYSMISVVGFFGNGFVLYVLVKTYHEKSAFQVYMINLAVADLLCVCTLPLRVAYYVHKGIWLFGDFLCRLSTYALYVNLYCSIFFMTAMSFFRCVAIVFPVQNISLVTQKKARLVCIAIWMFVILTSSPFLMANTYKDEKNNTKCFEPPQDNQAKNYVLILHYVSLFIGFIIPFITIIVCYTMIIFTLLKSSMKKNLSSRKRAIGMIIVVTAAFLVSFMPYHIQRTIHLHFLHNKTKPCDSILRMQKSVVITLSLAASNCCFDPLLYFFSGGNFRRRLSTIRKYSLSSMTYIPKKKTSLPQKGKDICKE
# Cavia porcellus [7] = organism: Cavia porcellus; experiment: In vitro antagonism of 8 nM of peptidoleukotriene (LTE4) induced contraction of guinea pig tracheal spirals at 1 X E-7M concentration; assay type: functional, Trachea; method in brief: as §2
# Cavia porcellus [8] = organism: Cavia porcellus; experiment: In vitro antagonism of 8 nM of peptidoleukotriene (LTE4) induced contraction of guinea pig tracheal spirals at 33 X E-7M concentration; assay type: functional, Trachea; method in brief: as §2
# Cavia porcellus [9] = organism: Cavia porcellus; experiment: In vitro antagonism of 8 nM of peptidoleukotriene (LTE4) induced contraction of guinea pig tracheal spirals at 0.01 X E-7M concentration; assay type: functional, Trachea; method in brief: as §2
# Cavia porcellus [10] = organism: Cavia porcellus; experiment: In vitro antagonism of 8 nM of peptidoleukotriene (LTE4) induced contraction of guinea pig tracheal spirals at 0.033 X E-7M concentration; assay type: functional, Trachea; method in brief: as §2
structure (smiles),measurement,setting,value
COc1cc(C(=O)NS(=O)(=O)c2ccccc2Cl)ccc1Cn1ccc2ccc(NC(=O)CC3CCCC3)cc21,pKB,Cavia porcellus [1],9.8
COc1cc(C(=O)NS(=O)(=O)c2ccccc2N)ccc1Cn1ccc2ccc(NC(=O)CC3CCCC3)cc21,pKB,Cavia porcellus [1],9.9
COc1cc(C(=O)NS(=O)(=O)c2ccccc2C)ccc1Cn1ncc2ccc(NC(=O)CC3CCCC3)cc21,pKB,Cavia porcellus [1],10.9
CCCCC(CC)C(=O)Nc1ccc2ccn(Cc3ccc(C(=O)NS(=O)(=O)c4ccc(F)cc4)cc3OC)c2c1 (stereo unspecified),pKB,Cavia porcellus [1],7.7
CCCCC(CC)C(=O)Nc1ccc2ccn(Cc3ccc(C(=O)NS(=O)(=O)C(C)C)cc3OC)c2c1 (stereo unspecified),Antagonism,Cavia porcellus [2],47%
CCCCC(CC)C(=O)Nc1ccc2ccn(Cc3ccc(C(=O)NCC(=O)O)cc3OC)c2c1 (stereo unspecified),Antagonism,Cavia porcellus [3],43%
CCCCC(CC)C(=O)Nc1ccc2ccn(Cc3ccc(C(=O)Nc4ccccc4C(=O)O)cc3OC)c2c1 (stereo unspecified),Antagonism,Cavia porcellus [3],34%
COc1cc(C(=O)NS(=O)(=O)c2c(C)cccc2Cl)ccc1Cn1ccc2ccc(NC(=O)CC3CCCC3)cc21,pKB,Cavia porcellus [1],8.8
COc1cc(-c2nn[nH]n2)ccc1Cn1ccc2ccc(NC(=O)OC3CCCC3)cc21,Antagonism,Cavia porcellus [2],62%
same,pKB,Cavia porcellus [1],7.6
COc1cc(C(=O)NS(=O)(=O)c2cccs2)ccc1Cn1ccc2ccc(NC(=O)CC3CCCC3)cc21,pKB,Cavia porcellus [1],9.6
CCC(C(=O)Nc1ccc2ccn(Cc3ccc(C(=O)NS(=O)(=O)c4ccccc4)cc3OC)c2c1)c1ccccc1 (stereo unspecified),Antagonism,Cavia porcellus [4],33%
CCCCC(CC)C(=O)Nc1ccc2ccn(Cc3ccc(C(=O)NS(=O)(=O)c4ccc(OC)cc4)cc3OC)c2c1 (stereo unspecified),pKB,Cavia porcellus [1],7.4
CCCCC(CC)C(=O)Nc1ccc2ccn(Cc3ccc(-c4nn[nH]n4)cc3OC)c2c1 (stereo unspecified),Antagonism,Cavia porcellus [5],31%
same,Antagonism,Cavia porcellus [2],50%
same,pKB,[6],6.6
COc1cc(C(=O)NS(=O)(=O)c2ccccn2)ccc1Cn1ccc2ccc(NC(=O)CC3CCCC3)cc21,pKB,Cavia porcellus [1],8.9
CCCCC(CC)C(=O)Nc1ccc2ccn(Cc3ccc(C(=O)NS(=O)(=O)c4ccc(Cl)cc4)cc3OC)c2c1 (stereo unspecified),pKB,Cavia porcellus [1],7.8
CCCCC(CC)C(=O)Nc1ccc2ccn(Cc3ccc(C(=O)Nc4nn[nH]n4)cc3OC)c2c1 (stereo unspecified),Antagonism,Cavia porcellus [2],20%
same,Antagonism,Cavia porcellus [3],62%
CCCCC(CC)C(=O)Nc1ccc2ccn(Cc3ccc(C(=O)O)cc3Cl)c2c1 (stereo unspecified),Antagonism,Cavia porcellus [3],44%
CCCCC(CC)C(=O)Nc1ccc2ccn(Cc3ccc(C(=O)NS(=O)(=O)c4ccccc4)cc3OC)c2c1 (stereo unspecified),pKB,Cavia porcellus [1],8.6
same,Antagonism,Cavia porcellus [4],27%
same,Antagonism,Cavia porcellus [7],100%
CCCCC(CC)C(=O)Nc1ccc2ccn(Cc3ccc(S(=O)(=O)O)cc3)c2c1 (stereo unspecified),Antagonism,Cavia porcellus [3],48%
COc1cc(C(=O)NS(=O)(=O)c2cc(C)ccc2C)ccc1Cn1ccc2ccc(NC(=O)CC3CCCC3)cc21,pKB,Cavia porcellus [1],8.4
CCCCC(CC)C(=O)Nc1ccc2ccn(Cc3ccc(C(=O)NS(C)(=O)=O)cc3OC)c2c1 (stereo unspecified),Antagonism,Cavia porcellus [2],100% and 60%
CCCCC(CC)C(=O)Nc1ccc2ccn(Cc3ccc(C(=O)C(C#N)S(=O)(=O)c4ccccc4)cc3OC)c2c1 (stereo unspecified),pKB,Cavia porcellus [1],8.1
same,Antagonism,Cavia porcellus [7],73%
CCCCC(CC)C(=O)Nc1ccc2ccn(Cc3ccc(C(=O)O)cc3OCCCc3nnn[nH]3)c2c1 (stereo unspecified),Antagonism,Cavia porcellus [2],32%
CCCCC(CC)C(=O)Nc1ccc2ccn(Cc3ccc(C(=O)N[S+]([O-])c4ccccc4)cc3OC)c2c1 (stereo unspecified),Antagonism,Cavia porcellus [8],34%
CCCCC(CC)C(=O)Nc1ccc2ccn(Cc3ccc(C(=O)NS(=O)(=O)c4ccccc4C)cc3OC)c2c1 (stereo unspecified),pKB,Cavia porcellus [1],8.9
CCCCC(CC)C(=O)Nc1ccc2ccn(Cc3ccc(C(=O)O)cc3OCCCC#N)c2c1 (stereo unspecified),Antagonism,Cavia porcellus [8],33%
same,Antagonism,Cavia porcellus [3],84%
COC(=O)C(C(=O)c1ccc(Cn2ccc3ccc(NC(=O)CC4CCCC4)cc32)c(OC)c1)S(=O)(=O)c1ccccc1 (stereo unspecified),Antagonism,Cavia porcellus [9],63%
same,pKB,Cavia porcellus [1],10.1
same,Antagonism,Cavia porcellus [10],94%
CCCCC(CC)C(=O)Nc1ccc2ccn(Cc3ccc(C(=O)NS(=O)(=O)Cc4ccccc4)cc3OC)c2c1 (stereo unspecified),Antagonism,Cavia porcellus [3],89%
COC(=O)C(C(=O)c1ccc(Cn2ncc3ccc(NC(=O)OC4CCCC4)cc32)c(OC)c1)S(=O)(=O)c1ccccc1 (stereo unspecified),Antagonism,Cavia porcellus [9],53%
same,pKB,Cavia porcellus [1],9.9
same,Antagonism,Cavia porcellus [10],78%
CCCCC(CC)C(=O)Nc1ccc2ccn(Cc3ccc(C(=O)NS(=O)(=O)c4ccccc4)cc3)c2c1 (stereo unspecified),pKB,Cavia porcellus [1],6.8
same,Antagonism,Cavia porcellus [7],42%
CCCCC(CC)C(=O)Nc1ccc2ccn(Cc3ccc(C(=O)NO)cc3OC)c2c1 (stereo unspecified),Antagonism,Cavia porcellus [3],38%
COc1cc(C(=O)NS(=O)(=O)c2ccccc2OC)ccc1Cn1ccc2ccc(NC(=O)CC3CCCC3)cc21,pKB,Cavia porcellus [1],9.7
CCCCC(CC)C(=O)Nc1ccc2ccn(Cc3ccc(OC)c(C(=O)O)c3)c2c1 (stereo unspecified),Antagonism,Cavia porcellus [3],28%
COc1cc(C(=O)O)ccc1Cn1ccc2ccc(NC(=O)CC3CCCC3)cc21,Antagonism,Cavia porcellus [7],34%
CCCCC(CC)C(=O)Nc1ccc2ccn(Cc3c(OC)cc(C(=O)O)cc3OC)c2c1 (stereo unspecified),Antagonism,Cavia porcellus [2],63%
CCCCC(CC)C(=O)Nc1ccc2ccn(Cc3ccc(C(=O)O)c(Br)c3)c2c1 (stereo unspecified),Antagonism,Cavia porcellus [8],33%
CCCCC(CC)C(=O)Nc1ccc2ccn(Cc3ccc(C(=O)C(C(=O)OC)S(=O)(=O)c4ccccc4)cc3OC)c2c1 (stereo unspecified),pKB,Cavia porcellus [1],8.5
same,Antagonism,Cavia porcellus [4],65%
same,Antagonism,Cavia porcellus [7],100%
COc1cc(-c2nn[nH]n2)ccc1Cn1ncc2ccc(NC(=O)OC3CCCC3)cc21,Antagonism,Cavia porcellus [2],100%
same,pKB,Cavia porcellus [1],7.7
same,Antagonism,Cavia porcellus [7],58%
CCCCC(CC)C(=O)Nc1ccc2ccn(Cc3ccc(C(=O)O)cc3F)c2c1 (stereo unspecified),Antagonism,Cavia porcellus [3],86%
CCCCOc1cc(C(=O)O)ccc1Cn1ccc2ccc(NC(=O)C(CC)CCCC)cc21 (stereo unspecified),Antagonism,Cavia porcellus [8],44%
same,Antagonism,Cavia porcellus [3],83%
CCC(C(=O)Nc1ccc2cnn(Cc3ccc(C(=O)NS(=O)(=O)c4ccccc4)cc3OC)c2c1)c1ccccc1 (stereo unspecified),Antagonism,Cavia porcellus [10],43%
CCCCC(CC)C(=O)Nc1ccc2ccn(Cc3c(OC)cc(C(=O)NS(=O)(=O)c4ccccc4)cc3OC)c2c1 (stereo unspecified),pKB,Cavia porcellus [1],8
same,Antagonism,Cavia porcellus [7],72%
CCCCC(CC)C(=O)Nc1ccc2ccn(Cc3ccc(S(=O)(=O)NC(=O)c4ccccc4)cc3)c2c1 (stereo unspecified),Antagonism,Cavia porcellus [3],37%
CCCCC(CC)C(=O)Nc1ccc2ccn(Cc3ccc(C(=O)O)cc3)c2c1 (stereo unspecified),Antagonism,Cavia porcellus [3],44%
CCCCC(CC)C(=O)Nc1ccc2cnn(Cc3ccc(-c4nn[nH]n4)cc3OC)c2c1 (stereo unspecified),Antagonism,Cavia porcellus [2],100%
same,pKB,Cavia porcellus [1],7.1
CCCCC(CC)C(=O)Nc1ccc2ccn(Cc3ccc(C(=O)O)cc3OC)c2c1 (stereo unspecified),Antagonism,Cavia porcellus [2],59%
same,pKB,[6],6.6
same,Antagonism,Cavia porcellus [8],100%
CCCCC(CC)C(=O)Nc1ccc2ccn(Cc3ccc(C(=O)O)c(OC)c3)c2c1 (stereo unspecified),Antagonism,Cavia porcellus [2],15%
CCCCC(CC)C(=O)Nc1ccc2ccn(Cc3ccc(/C=C/C(=O)O)cc3OC)c2c1 (stereo unspecified),Antagonism,Cavia porcellus [3],31%
CCCCC(CC)C(=O)Nc1ccc2ccn(Cc3ccc(C(=O)O)cc3C)c2c1 (stereo unspecified),Antagonism,Cavia porcellus [8],21%
same,Antagonism,Cavia porcellus [3],91%
COc1ccc(OC)c(S(=O)(=O)NC(=O)c2ccc(Cn3ccc4ccc(NC(=O)CC5CCCC5)cc43)c(OC)c2)c1,pKB,Cavia porcellus [1],9.1
CCCCC(CC)C(=O)Nc1ccc2ccn(Cc3ccc(C(=O)CS(=O)(=O)c4ccccc4)cc3OC)c2c1 (stereo unspecified),Antagonism,Cavia porcellus [2],59%
CCCCC(CC)C(=O)Nc1ccc2ccn(Cc3cccc(C(=O)O)c3)c2c1 (stereo unspecified),Antagonism,Cavia porcellus [3],31%
CCCCC(CC)C(=O)Nc1ccc2ccn(Cc3ccc(C(=O)NS(=O)(=O)c4ccc([N+](=O)[O-])cc4)cc3OC)c2c1 (stereo unspecified),pKB,Cavia porcellus [1],7.7
COc1cc(C(=O)NS(=O)(=O)c2ccc3ccccc3c2)ccc1Cn1ccc2ccc(NC(=O)CC3CCCC3)cc21,pKB,Cavia porcellus [1],8.3
CCCCOC(=O)Nc1ccc2cnn(Cc3ccc(-c4nn[nH]n4)cc3OC)c2c1,Antagonism,Cavia porcellus [5],55%
same,pKB,Cavia porcellus [1],7.1
CCCCCC(=O)Nc1ccc2ccn(Cc3ccc(-c4nn[nH]n4)cc3OC)c2c1,Antagonism,Cavia porcellus [2],32%
same,Antagonism,Cavia porcellus [8],86%
COc1cc(C(=O)NS(=O)(=O)c2ccccc2C)ccc1Cn1ncc2ccc(NC(=O)OC3CCCC3)cc21,pKB,Cavia porcellus [1],10.2
CCCCOC(=O)Nc1ccc2ccn(Cc3ccc(-c4nn[nH]n4)cc3OC)c2c1,Antagonism,Cavia porcellus [2],68%
same,pKB,Cavia porcellus [1],7.2
CCCCC(CC)C(=O)Nc1ccc2ccn(Cc3cccc(C(=O)O)c3OC)c2c1 (stereo unspecified),Antagonism,Cavia porcellus [3],38%
CCCCC(CC)C(=O)Nc1ccc2ccn(Cc3ccc(C(=O)NS(=O)(=O)c4ccc(C)cc4)cc3OC)c2c1 (stereo unspecified),pKB,Cavia porcellus [1],8.4
COc1cc(C(=O)N(C)S(=O)(=O)c2ccccc2)ccc1Cn1ccc2ccc(NC(=O)CC3CCCC3)cc21,Antagonism,Cavia porcellus [7],42%
COc1cc(-c2nn[nH]n2)ccc1Cn1ccc2ccc(NC(=O)CC3CCCC3)cc21,Antagonism,Cavia porcellus [5],79%
same,Antagonism,Cavia porcellus [2],100%
same,Antagonism,Cavia porcellus [7],42%
CCCCC(CC)C(=O)Nc1ccc2ccn(Cc3ccc(C(=O)NS(=O)(=O)c4ccccc4)c(OC)c3)c2c1 (stereo unspecified),Antagonism,Cavia porcellus [7],52%
